Source: PubChem (several laboratories)
XBP1 UPR activ: adaptive UPR (XBP1) activation | CHO-XBP1 luciferase reporter, IRE1-XBP1 UPR activation, luminescence; percent of tunicamycin response, DMSO as zero | activation, % at 20 µM | 330,000 tested, 0.33% active;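 active = versus positive control, 20 µM dose yields 30% or more activation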;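 note: 100% = tunicamycin at 10 µg/mL and 0% = DMSO only wells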
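Material: CHO-XBP1 cells stably carrying IRE1-XBP1-driven luciferase reporter / Amount: 1000 cells per well / Compound: 20 µM, 1% DMSO / Times: 6 h treatment, 37 °C / Detection: luciferase luminescence / Measure: % activation of reporter signal versus tunicamycin and DMSO controls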
UPR CHOP act: apoptotic UPR (CHOP) activation; 330,000 tested, 0.34% active; activation, % at 10 µM; CHO-CHOP luciferase reporter, luminescence; percent of tunicamycin response over DMSO baseline;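 active = at 10 µM dose, activation of 40% or more, normalized to positive control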;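 note: 100% = tunicamycin at 10 µg/mL and 0% = DMSO alone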
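System: CHO CHOP reporter cells. Amount: 500 cells per well. Buffer or medium: F12 medium, 10% FBS. Compound dosing: one dose, 10 µM in 0.5% DMSO. Incubation: 6 h compound exposure at 37 °C after overnight seeding. Technique: Steady-Glo luciferase luminescence. Benchmarks: tunicamycin and DMSO controls.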
CHOP inhibitor: blocks CHOP induction under ER stress | inhibition, % at 10 µM | CHO-K1 CHOP-promoter luciferase, tunicamycin-induced, 15-18 h | 220,000 tested, 3.8% active | AID 2732;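 active = compounds that reduced the stress-induced luciferase reporter signal by more than about 70% of percent inhibition, limit read from the data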;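 note: 0% = tunicamycin plus vehicle and 100% = wells without tunicamycin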
A1 inh: inhibitors of the anti-apoptotic protein A1, read as caspase activation | MEF A1-2A-BIM cells, Caspase-Glo 3/7 luminescence, 3 h; percent of clofoctol response, vehicle zero | caspase activation, % (no concentration beside the values) | 330,000 tested, 0.066% active;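 active = over half of replicate activation scores above 10%, or exactly half above 10 with the replicate mean above 10; inconclusive = replicate mean below 10 yet half the replicates above 10; inactive = over half of replicates below 10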
An asterisk follows results filed as active; u = inconclusive; x = no result given. This is one part of a sample in which hits are shown more often than they occur.

SMILES | XBP1 UPR activ | UPR CHOP act | CHOP inhibitor | A1 inh
CCCn1c(=N)n(CC(=O)c2ccc([N+](=O)[O-])cc2)c2ccccc21 | 0 | -2 | 0 | 0
CC1=NN=C(c2ccccc2)C(c2c[nH]c3ccccc23)N1O (stereo not drawn) | -1 | 2 | -29 | -1
FC(F)(F)c1cc(-c2ccccc2)nc(N2CCCCCC2)n1 | 0 | -2 | 38 | -1
CCOc1ccc(-c2nc(C#N)c(NCc3ccc4c(c3)OCO4)o2)cc1 | 5 | 2 | 78* | 0
N#Cc1c(-c2ccccc2)cc(-c2ccccc2)nc1Br | -2 | -1 | 23 | 0
CCn1c(=O)c(C(=O)NCc2ccccc2)c(O)c2ccccc21 | 4 | 2 | x | 0
Cc1c(Cc2ccccc2)sc(NC(=O)Cc2ccccc2)c1C(N)=O | -1 | 0 | x | -3
CCC(C)Sc1nc2c(cnn2-c2ccc(C)c(C)c2)c(=O)[nH]1 (stereo not drawn) | 7 | 1 | 12 | 0
Cc1ccc(C)c(N2CCN(C(=O)c3csc(C)c3C)CC2)c1 | -2 | 4 | 65 | 0
CCn1cc(C(=O)NCCCOC)c(=O)c2cc(S(=O)(=O)N3CCCC3)ccc21 | -4 | 1 | x | 0
CCOc1ccc(-c2nnn(CC(=O)Nc3cc(OC)cc(OC)c3)n2)cc1OCC | -2 | -1 | 53 | 1
COc1ccc(-c2c(C#N)c(N)nc(Sc3ccc(Cl)cc3)c2C#N)cc1 | 4 | -2 | 74* | 3
Brc1ccc(CSc2nccn2-c2ccccc2)cc1 | 4 | -1 | 76* | 0
CC1CCN(C(=O)Cn2c(=O)n(CCc3ccccc3)c(=O)c3ccccc32)CC1 | -1 | -2 | 88* | 0
O=C(CCN1C(=O)[C@@H]2Cc3ccccc3CN2C1=O)N[C@H](Cc1ccccc1)C(=O)O | 0 | 1 | x | 0
CC(C)OC(=O)CSc1nc(Cc2ccccc2)nc2ccccc12 | -3 | 0 | 75* | 1
CCOC(=O)Cc1csc(NC(=O)c2csc3c2CCCC3)n1 | 0 | 1 | 76* | 0
O=S1(=O)c2ccccc2N=NN1Cc1ccc(Cl)c(Cl)c1 | 0 | 1 | -46 | 1
N#CC(C#N)=C1C=CC=CN1/C(=C\c1ccco1)C(=O)c1ccc(Cl)cc1 | x | x | 111* | 2
CCC(=O)C1CCCN(C(=O)c2ccc(OC3CCN(C(=O)CCOC)CC3)cc2)C1 (stereo not drawn) | 0 | 2 | x | 1
C=CC(N)CCC(=O)O (stereo not drawn) | x | x | 91* | x
Clc1ccc(CNc2nc(N3CCOCC3)nc(N3CCOCC3)n2)cc1 | -3 | -2 | 4 | -1
CCOc1ccc(C(c2c(NC(=O)c3ccccc3)sc(C)c2C)N2CCN(CCO)CC2)cc1 (stereo not drawn) | 3 | 2 | 83* | 0
COc1ccc(/C=N/Nc2ccc([N+](=O)[O-])cc2S(=O)(=O)N2CCN(C)CC2)cc1 | 3 | 3 | 71* | 1
O=C(/C=C/c1ccccc1)NCCSc1ccc(Cl)cc1 | -2 | -4 | 77* | -1
SMILES | XBP1 UPR activ | UPR CHOP act | CHOP inhibitor | A1 inh
Cc1cc(C)c2nc(-c3ccccn3)cc(C(=O)NCCc3ccc(S(N)(=O)=O)cc3)c2c1 | -3 | -2 | 89* | 0
COc1cc(CNc2nc(C)c([N+](=O)[O-])c(C)c2C#N)cc(OC)c1OC | -1 | -1 | 79* | -1
CC(NC(=O)CN1C(=O)COc2ccccc21)c1ccccc1 (stereo not drawn) | 1 | 1 | 66 | 1
CC(C)NC(=O)c1ccc2c(c1)nnn2C | 1 | 3 | -3 | -2
Clc1cccc(Cl)c1Cn1cnc2c(N3CCCCCC3)ncnc21 | 11 | 1 | 76* | 0
CCN(CC)S(=O)(=O)c1ccc(C)c(NC(=S)N2CCN(C/C=C/c3ccccc3)CC2)c1 | 0 | 1 | 81* | 0
CC(C)c1ccc(S(=O)(=O)/N=C2/C=C(Sc3ncn[nH]3)C(=O)c3ccccc32)cc1 | x | x | 81* | 1
CCCOc1cccc(-c2cc(C(=O)N/N=C/c3ccccn3)c3ccccc3n2)c1 | -2 | 296* | x | -1
CCOc1nc(Nc2ccc(OC)cc2)nc(OCC)n1 | -2 | -1 | 20 | 0
O=C1[C@@H]2Cc3c([nH]c4ccccc34)[C@@H](c3ccccc3)N2C(=O)[C@@H]2Cc3c([nH]c4ccccc34)[C@@H](c3ccccc3)N12 | x | x | 106* | x
COc1ccccc1N(CCC#N)C(=O)CSc1ccc2c(c1)OCCO2 | 0 | -2 | 12 | 0
Cc1ccc(Cn2ccc(NC(=O)c3cc4nc(-c5ccco5)cc(C(F)(F)F)n4n3)n2)cc1 | 5 | 1 | 93* | 0
COc1ccc(NC(=O)COC(=O)CC2CCCCC2)cc1 | 1 | 2 | x | 1
N#Cc1nc(COc2ccc(Cl)cc2Cl)oc1N1CCOCC1 | 4 | 4 | 63 | 0
CC(C)C(=O)Nc1ccc(C(=O)c2ccccc2)cc1 | 0 | 2 | -1 | 0
CCn1c(C)cc(/C=C2\NC(=O)N(CC(=O)Nc3cccc(C)c3)C2=O)c1C | 2 | 3 | 81* | 1
Cc1ccc(NCc2nnc(SCC(=O)N3CCCCC3)n2CC2CCCO2)c(C)c1 (stereo not drawn) | -2 | -1 | x | 0
Cc1ccccc1N(Cc1nnc2n1CCCCC2)C(=O)Nc1ccccc1 | -5 | -1 | 11 | 1
CCc1ccc(OCC(=O)Nc2cccc3c2CCCC3)cc1 | 3 | 0 | 79* | 1
COc1ccc(Cl)cc1NC(=O)NC1CCCCC1 | -3 | 0 | 19 | 1
O=Cc1cn(-c2ccccc2)nc1-c1ccc(F)cc1 | 0 | 5 | x | 0
CC1CN=C(c2cccn2Cc2ccc(F)cc2Cl)O1 (stereo not drawn) | -1 | -2 | 72* | 1
CCCn1nnc(NC(=O)/C=C/c2ccccc2)n1 | 3 | 1 | 4 | -1
C/C(=N\NC(=O)COc1ccc(C(C)(C)C)cc1)c1ccc(OC(F)F)cc1 | 0 | 5 | 94* | 2
Cc1ccc2c(c1)Oc1ccc(NC(=O)CCl)cc1C(=O)N2 | -6 | 16 | 107* | 1
CCOc1ccc(Nc2oc(-c3ccc(Cl)cc3)nc2C#N)cc1 | 4 | 5 | 75* | -1
N/C(=N\OC(=O)c1ccc(Cl)cc1Cl)c1ccccn1 | -6 | -11 | 79* | -6
O=C(Nc1ccc(Cl)c(Cl)c1)Nc1ccc(Br)cc1F | 5 | 3 | 101* | 0
